Laboratory results from ChEMBL document CHEMBL4814052, “Isatin-derived azoles as new potential antimicrobial agents: Design, synthesis and biological evaluation” (2021).
In brackets after ≈: the same amount, converted by molar mass. Activity calls are given as the source filed them. The calls are words filed in the database; no cut-off is given here.

Legend:
Staphylococcus aureus [1] = assay: Antibacterial activity against methicillin resistant Staphylococcus aureus by broth microdilution method; format: functional
Enterococcus faecalis [2] = assay: Antibacterial activity against Enterococcus faecalis by broth microdilution method; format: functional
Staphylococcus aureus [3] = assay: Antibacterial activity against Staphylococcus aureus by broth microdilution method; format: functional
Staphylococcus aureus [4] = assay: Antibacterial activity against Staphylococcus aureus ATCC 25923 by broth microdilution method; format: functional
Staphylococcus aureus [5] = assay: Antibacterial activity against Staphylococcus aureus ATCC 29213 by broth microdilution method; format: functional
Klebsiella pneumoniae = assay: Antibacterial activity against Klebsiella pneumonia by broth microdilution method; format: functional
Escherichia coli [6] = assay: Antibacterial activity against Escherichia coli by broth microdilution method; format: functional
Escherichia coli [7] = assay: Antibacterial activity against Escherichia coli ATCC 25922 by broth microdilution method; format: functional
Pseudomonas aeruginosa [8] = assay: Antibacterial activity against Pseudomonas aeruginosa by broth microdilution method; format: functional
Pseudomonas aeruginosa [9] = assay: Antibacterial activity against Pseudomonas aeruginosa ATCC 27853 by broth microdilution method; format: functional
Acinetobacter baumannii = assay: Antibacterial activity against Acinetobacter baumannii by broth microdilution method; format: functional
Escherichia coli [10] = assay: Antibacterial activity against Escherichia coli ATCC 25922 measured after 6 passages by broth microdilution method; format: functional, organism-based
Candida tropicalis [11] = assay: Antifungal activity against Candida tropicalis; format: functional
Enterococcus faecalis [12] = assay: Bactericidal activity against Enterococcus faecalis by broth microdilution method; format: functional, organism-based
Candida tropicalis [13] = assay: Fungicidal activity against Candida tropicalis by broth microdilution method; format: functional, organism-based
Escherichia coli [14] = assay: Antibacterial activity against Escherichia coli ATCC 25922 measured after 10 passages by broth microdilution method; format: functional, organism-based
Calf thymus DNA [15] = assay: Binding affinity to calf thymus DNA assessed as hyperchromic effect by UV-Vis spectroscopy; format: nucleic-acid assay; details: Bos taurus
Method in brief: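 UV-Vis absorbance of the compound–DNA mixture is compared with the summed absorbances of free DNA and free compound. Hyperchromism is read as higher absorbance of the mixture than that sum.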

Calf thymus DNA [16] = assay: Binding affinity to calf thymus DNA assessed as reduction in neutral red-DNA complex formation by competitive binding assay; format: nucleic-acid assay; details: Bos taurus
Escherichia coli [17] = assay: Potency index, ratio of MIC of norfloxacin to MIC of compound for antibacterial activity against Escherichia coli ATCC 25922 by broth microdilution method; format: functional
Candida parapsilosis = assay: Fungicidal activity against Candida parapsilosis ATCC 22019 assessed as […] by broth microdilution method

Structure (SMILES) | MIC (Staphylococcus aureus [1]) | MIC (Enterococcus faecalis [2]) | MIC (Staphylococcus aureus [3]) | MIC (Staphylococcus aureus [4]) | MIC (Staphylococcus aureus [5]) | MIC (Klebsiella pneumoniae) | MIC (Escherichia coli [6]) | MIC (Escherichia coli [7]) | MIC (Pseudomonas aeruginosa [8]) | MIC (Pseudomonas aeruginosa [9]) | MIC (Acinetobacter baumannii) | Activity (Escherichia coli [10]) | MIC (Candida tropicalis [11]) | Activity (Enterococcus faecalis [12]) | Activity (Candida tropicalis [13]) | Activity (Escherichia coli [14]) | Activity (Calf thymus DNA [15]) | Activity (Calf thymus DNA [16]) | Ratio (Escherichia coli [17]) | Ratio (Candida parapsilosis)
O=C1C(=O)N(CCn2cnc3ccccc32)c2ccccc21 | 256 µg/mL (≈ 879 µM) | 256 µg/mL (≈ 879 µM) | 64 µg/mL (≈ 220 µM) | 256 µg/mL (≈ 879 µM) | 256 µg/mL (≈ 879 µM) | 128 µg/mL (≈ 439 µM) | 256 µg/mL (≈ 879 µM) | 256 µg/mL (≈ 879 µM) | 512 µg/mL (≈ 1760 µM) | 256 µg/mL (≈ 879 µM) | 128 µg/mL (≈ 439 µM) |  |  |  |  |  |  |  |  | 
Cc1cc2ncn(CCN3C(=O)C(=O)c4ccccc43)c2cc1C | 128 µg/mL (≈ 401 µM) | 256 µg/mL (≈ 802 µM) | 256 µg/mL (≈ 802 µM) | 256 µg/mL (≈ 802 µM) | 128 µg/mL (≈ 401 µM) | 128 µg/mL (≈ 401 µM) | 256 µg/mL (≈ 802 µM) | 256 µg/mL (≈ 802 µM) | 256 µg/mL (≈ 802 µM) | 256 µg/mL (≈ 802 µM) | 32 µg/mL (≈ 100 µM) |  |  |  |  |  |  |  |  | 
Cc1nccn1CCN1C(=O)C(=O)c2ccccc21 | 128 µg/mL (≈ 501 µM) | 128 µg/mL (≈ 501 µM) | 128 µg/mL (≈ 501 µM) | 128 µg/mL (≈ 501 µM) | 256 µg/mL (≈ 1000 µM) | 64 µg/mL (≈ 251 µM) | 256 µg/mL (≈ 1000 µM) | 128 µg/mL (≈ 501 µM) | 128 µg/mL (≈ 501 µM) | 128 µg/mL (≈ 501 µM) | 32 µg/mL (≈ 125 µM) |  |  |  |  |  |  |  |  | 
O=C(CC1(O)C(=O)N(CCn2cncn2)c2ccccc21)c1ccc(Cl)cc1 (stereo not given) | 128 µg/mL (≈ 323 µM) | 256 µg/mL (≈ 645 µM) | 128 µg/mL (≈ 323 µM) | 256 µg/mL (≈ 645 µM) | 128 µg/mL (≈ 323 µM) | 256 µg/mL (≈ 645 µM) | 128 µg/mL (≈ 323 µM) | 512 µg/mL (≈ 1290 µM) | 512 µg/mL (≈ 1290 µM) | 128 µg/mL (≈ 323 µM) | 64 µg/mL (≈ 161 µM) |  |  |  |  |  |  |  |  | 
O=C(CC1(O)C(=O)N(CCn2cncn2)c2ccccc21)c1ccc(O)cc1 (stereo not given) | 256 µg/mL (≈ 677 µM) | 256 µg/mL (≈ 677 µM) | 256 µg/mL (≈ 677 µM) | 256 µg/mL (≈ 677 µM) | 256 µg/mL (≈ 677 µM) | 256 µg/mL (≈ 677 µM) | 256 µg/mL (≈ 677 µM) | 256 µg/mL (≈ 677 µM) | 256 µg/mL (≈ 677 µM) | 256 µg/mL (≈ 677 µM) | 512 µg/mL (≈ 1350 µM) |  |  |  |  |  |  |  |  | 
Cc1ccc(C(=O)CC2(O)C(=O)N(CCn3cncn3)c3ccccc32)cc1 (stereo not given) | 256 µg/mL (≈ 680 µM) | 128 µg/mL (≈ 340 µM) | 256 µg/mL (≈ 680 µM) | 256 µg/mL (≈ 680 µM) | 128 µg/mL (≈ 340 µM) | 256 µg/mL (≈ 680 µM) | 128 µg/mL (≈ 340 µM) | 512 µg/mL (≈ 1360 µM) | 512 µg/mL (≈ 1360 µM) | 256 µg/mL (≈ 680 µM) | 128 µg/mL (≈ 340 µM) |  |  |  |  |  |  |  |  | 
Cc1ncc([N+](=O)[O-])n1CCN1C(=O)C(=O)c2ccccc21 | 128 µg/mL (≈ 426 µM) | 128 µg/mL (≈ 426 µM) | 128 µg/mL (≈ 426 µM) | 256 µg/mL (≈ 853 µM) | 128 µg/mL (≈ 426 µM) | 64 µg/mL (≈ 213 µM) | 128 µg/mL (≈ 426 µM) | 128 µg/mL (≈ 426 µM) | 64 µg/mL (≈ 213 µM) | 256 µg/mL (≈ 853 µM) | 128 µg/mL (≈ 426 µM) |  |  |  |  |  |  |  |  | 
CCn1cc(C(=O)O)c(=O)c2cc(F)c(N3CCNCC3)cc21 [NORFLOXACIN] | 8 µg/mL (≈ 25.1 µM) | 4 µg/mL (≈ 12.5 µM) | 1 µg/mL (≈ 3.13 µM) | 1 µg/mL (≈ 3.13 µM) | 2 µg/mL (≈ 6.26 µM) | 4 µg/mL (≈ 12.5 µM) | 16 µg/mL (≈ 50.1 µM) | 8 µg/mL (≈ 25.1 µM) | 2 µg/mL (≈ 6.26 µM) | 2 µg/mL (≈ 6.26 µM) | 8 µg/mL (≈ 25.1 µM) | inactive |  |  |  |  |  |  |  | 
CC(=O)CC1(O)C(=O)N(CCn2cncn2)c2ccccc21 (stereo not given) | 256 µg/mL (≈ 852 µM) | 256 µg/mL (≈ 852 µM) | 256 µg/mL (≈ 852 µM) | 256 µg/mL (≈ 852 µM) | 256 µg/mL (≈ 852 µM) | 256 µg/mL (≈ 852 µM) | 256 µg/mL (≈ 852 µM) | 512 µg/mL (≈ 1700 µM) | 256 µg/mL (≈ 852 µM) | 256 µg/mL (≈ 852 µM) | 256 µg/mL (≈ 852 µM) |  |  |  |  |  |  |  |  | 
CC(=O)/C=C1\C(=O)N(CCn2cncn2)c2ccccc21 | 128 µg/mL (≈ 453 µM) | 32 µg/mL (≈ 113 µM) | 64 µg/mL (≈ 227 µM) | 128 µg/mL (≈ 453 µM) | 64 µg/mL (≈ 227 µM) | 32 µg/mL (≈ 113 µM) | 64 µg/mL (≈ 227 µM) | 1 µg/mL (≈ 3.54 µM) | 32 µg/mL (≈ 113 µM) | 32 µg/mL (≈ 113 µM) | 64 µg/mL (≈ 227 µM) |  | 8 µg/mL (≈ 28.3 µM) | inactive | inactive | Active | Active | Active | 8 | 4
O=C(/C=C1\C(=O)N(CCn2cncn2)c2ccccc21)c1ccc(Cl)cc1 | 32 µg/mL (≈ 84.5 µM) | 32 µg/mL (≈ 84.5 µM) | 512 µg/mL (≈ 1350 µM) | 128 µg/mL (≈ 338 µM) | 64 µg/mL (≈ 169 µM) | 128 µg/mL (≈ 338 µM) | 512 µg/mL (≈ 1350 µM) | 64 µg/mL (≈ 169 µM) | 512 µg/mL (≈ 1350 µM) | 512 µg/mL (≈ 1350 µM) | > 512 µg/mL |  |  |  |  |  |  |  |  | 
